The IC80 is the concentration needed for an effect of 80%. A high value points to a need for much substance. For orientation: MIC means the lowest concentration that inhibits growth of the organism. Read a high MIC as weaker potency. As usually defined, the inhibition is the percentage by which the read-out fell short of the control. Read a high inhibition as a response far below the control.

In brackets after ≈: the same amount, converted by molar mass. Where only a bound is given, the exact number is not on record here.

A short description of data set [1]: Lipophilicity, log K of the compound. It counts as physicochemical. Summed up: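 Mobile phase used methanol as organic modifier. The capacity factor k was measured and log k calculated from it. Chiral compounds were measured several times.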
Data set [2] has as its system Candida albicans. Put plainly: Antifungal activity against Candida albicans ATCC 44859 after 24 hrs by broth microdilution method. It counts as functional. To be noted: ATCC 44859, 24 h. The method in brief: (§1)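 In vitro antifungal screening against eight strains. Compounds tested at concentrations in the range 62.5–1.95 µmol/L.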
(Broth dilution looks for growth in wells or tubes with falling amounts of substance.)

Data set [3] concerns Candida tropicalis. The data set can be described thus: Antifungal activity against Candida tropicalis ATCC 156 after 24 hrs by broth microdilution method. The note with it: ATCC 156, 24 h. It counts as functional. Summed up: as §1
Data set [4] relates to Pichia kudriavzevii. Put plainly: Antifungal activity against Candida krusei E28 after 24 hrs by broth microdilution method. The format is functional. The method in brief: as §1
In data set [5] the test system is Nakaseomyces glabratus. Put plainly: Antifungal activity against Candida glabrata 20/I after 24 hrs by broth microdilution method. The format is functional. Summed up:
as §1

Data set [6] deals with Trichosporon beigelii. Put plainly: Antifungal activity against Trichosporon beigelii 1188 after 24 hrs by broth microdilution method. It counts as functional. Summed up:
as §1

Data set [7] relates to Aspergillus fumigatus. Put plainly: Antifungal activity against Aspergillus fumigatus 231 after 24 hrs by broth microdilution method. The format is functional. The method in brief:
as §1

The test system of data set [8] is Lichtheimia corymbifera. The data set can be described thus: Antifungal activity against Absidia corymbifera 272 after 24 hrs by broth microdilution method. The format is functional. Summed up:
as §1

Data set [9] relates to Trichophyton mentagrophytes. The data set can be described thus: Antifungal activity against Trichophyton mentagrophytes 445 after 24 hrs by broth microdilution method. It counts as functional. The method in brief:
as §1

Data set [10] concerns Candida albicans. The data set can be described thus: Antifungal activity against Candida albicans ATCC 44859 after 48 hrs by broth microdilution method. It counts as functional. The note with it: ATCC 44859, 48 h. Summed up:
as §1

For data set [11], the system named is Candida tropicalis. The data set can be described thus: Antifungal activity against Candida tropicalis ATCC 156 after 48 hrs by broth microdilution method. It counts as functional. To be noted: ATCC 156, 48 h. The method in brief:
as §1

The subject of data set [12] is Pichia kudriavzevii. The data set can be described thus: Antifungal activity against Candida krusei E28 after 48 hrs by broth microdilution method. The format is functional. The method in brief: as §1
Data set [13] deals with Nakaseomyces glabratus. Put plainly: Antifungal activity against Candida glabrata 20/I after 48 hrs by broth microdilution method. It counts as functional. Summed up: as §1
Data set [14] concerns Trichosporon beigelii. The data set can be described thus: Antifungal activity against Trichosporon beigelii 1188 after 48 hrs by broth microdilution method. It counts as functional. Summed up: as §1
The test system of data set [15] is Aspergillus fumigatus. Put plainly: Antifungal activity against Aspergillus fumigatus 231 after 48 hrs by broth microdilution method. The format is functional. The method in brief: as §1
Data set [16] relates to Lichtheimia corymbifera. Put plainly: Antifungal activity against Absidia corymbifera 272 after 48 hrs by broth microdilution method. The format is functional. The method in brief:
as §1

The subject of data set [17] is Trichophyton mentagrophytes. Put plainly: Antifungal activity against Trichophyton mentagrophytes 445 after 48 hrs by broth microdilution method. It counts as functional. Summed up: as §1
Data set [18] relates to Mycobacterium tuberculosis. Put plainly: Antitubercular activity against Mycobacterium tuberculosis H37Rv by microplate alamar blue assay. It counts as functional. For orientation: Alamar Blue is a resazurin reagent that responds to reducing activity.
For data set [19], the system named is Mycobacterium tuberculosis. The data set can be described thus: Antitubercular activity against Mycobacterium tuberculosis H37Rv at 6.25 ug/ml by microplate alamar blue assay. It counts as functional. The method in brief: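 Primary single-concentration screen at the TAACF against M. tuberculosis H37Rv (ATCC 27294) in BACTEC 12B medium, read by Microplate Alamar Blue Assay. Each compound was tested at 6.25 per mL, or at the molar equivalent of the highest-molecular-weight compound in its congener series.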

For `O=C(CNC(=O)OCc1ccccc1)Oc1ccc(Cl)cc1C(=O)Nc1ccc(Cl)c(Cl)c1`, the “log K” value in data set [1] is listed as 0.8639. Also, the IC80 in the data set on Candida albicans [2], with Candida tropicalis [3], with Pichia kudriavzevii [4], with Nakaseomyces glabratus [5], in the data set with Trichosporon beigelii [6] and in the data set with Aspergillus fumigatus [7] was greater than 62.5 mg/L each time. Also, the concentration for an effect of 80% (IC80) with Lichtheimia corymbifera [8] is 62.5 mg/L (≈ 123 µM); in data set [9] it was 31.2 mg/L (≈ 61.5 µM); with Candida albicans [10], greater than 62.5 mg/L; in the data set with Candida tropicalis [11], greater than 62.5 mg/L; in the data set with Pichia kudriavzevii [12], greater than 62.5 mg/L; in the data set on Nakaseomyces glabratus [13], greater than 62.5 mg/L. Further, the IC80 in the data set with Trichosporon beigelii [14] was greater than 62.5 mg/L; in the data set on Aspergillus fumigatus [15] it was greater than 62.5 mg/L; in the data set with Lichtheimia corymbifera [16], greater than 62.5 mg/L; in data set [17] it was 31.2 mg/L (≈ 61.5 µM). Moreover, the MIC in data set [18] is greater than 6.25 mg/L. In data set [19], this molecule showed an inhibition at 6.25 µg/mL of 0%.

Take `C[C@H](NC(=O)OCc1ccccc1)C(=O)Oc1ccc(Cl)cc1C(=O)Nc1cccc(Cl)c1`: the “log K” value in [1] was 0.6995. Also, the IC80 with Candida albicans [2] is 31.2 mg/L (≈ 64.1 µM); in the data set on Candida tropicalis [3] it was greater than 62.5 mg/L; in the data set with Pichia kudriavzevii [4] it was 31.2 mg/L (≈ 64.1 µM); in the data set with Nakaseomyces glabratus [5] it was 31.2 mg/L (≈ 64.1 µM); in the data set on Trichosporon beigelii [6], greater than 62.5 mg/L; in the data set with Aspergillus fumigatus [7] it was 62.5 mg/L (≈ 128 µM). Further, the IC80 with Lichtheimia corymbifera [8] was 15.6 mg/L (≈ 32.1 µM); in data set [9], 7.81 mg/L (≈ 16 µM); in the data set on Candida albicans [10] it was greater than 62.5 mg/L; in the data set on Candida tropicalis [11], greater than 62.5 mg/L; in the data set with Pichia kudriavzevii [12] it was 31.2 mg/L (≈ 64.1 µM); with Nakaseomyces glabratus [13] it was greater than 62.5 mg/L. Besides, the IC80 with Trichosporon beigelii [14] was greater than 62.5 mg/L; with Aspergillus fumigatus [15], greater than 62.5 mg/L; with Lichtheimia corymbifera [16] it was 15.6 mg/L (≈ 32.1 µM); in data set [17], 7.81 mg/L (≈ 16 µM). In [18], this molecule came in with an MIC of 3.13 mg/L (≈ 6.42 µM). The inhibition at 6.25 µg/mL in [19] amounted to 97%.

Turning to `O=C(N[C@@H](Cc1ccccc1)C(=O)Oc1ccc(Cl)cc1C(=O)Nc1ccc(Cl)cc1)OCc1ccccc1`, the “log K” value in data set [1] turned out to be 1.0971. Further, the IC80 is 62.5 mg/L (≈ 111 µM) with Candida albicans [2]; 31.2 mg/L (≈ 55.5 µM) in the data set on Candida tropicalis [3]; 15.6 mg/L (≈ 27.7 µM) in the data set with Pichia kudriavzevii [4]; 31.2 mg/L (≈ 55.5 µM) in the data set with Nakaseomyces glabratus [5]; 31.2 mg/L (≈ 55.5 µM) in the data set with Trichosporon beigelii [6]; greater than 62.5 mg/L in the data set on Aspergillus fumigatus [7]. For the same molecule, the IC80 came to 15.6 mg/L (≈ 27.7 µM) in the data set with Lichtheimia corymbifera [8]; 7.81 mg/L (≈ 13.9 µM) in data set [9]; 62.5 mg/L (≈ 111 µM) in the data set with Candida albicans [10]; 31.2 mg/L (≈ 55.5 µM) in the data set on Candida tropicalis [11]; 15.6 mg/L (≈ 27.7 µM) with Pichia kudriavzevii [12]; 31.2 mg/L (≈ 55.5 µM) in the data set on Nakaseomyces glabratus [13]. The IC80 with Trichosporon beigelii [14] is 62.5 mg/L (≈ 111 µM); in the data set on Aspergillus fumigatus [15] it was greater than 62.5 mg/L; with Lichtheimia corymbifera [16] it was 15.6 mg/L (≈ 27.7 µM); in data set [17], 7.81 mg/L (≈ 13.9 µM). Also, in data set [18], the MIC is greater than 6.25 mg/L. The molecule further showed an inhibition at 6.25 µg/mL in [19] of 16%.

Consider `C[C@H](NC(=O)OCc1ccccc1)C(=O)Oc1ccc(Cl)cc1C(=O)Nc1ccc(C(F)(F)F)cc1`, for which the “log K” value in data set [1] worked out at 0.8149. Also, the IC80 with Candida albicans [2] is 62.5 mg/L (≈ 120 µM); in the data set with Candida tropicalis [3], 500 mg/L (≈ 960 µM); in the data set with Pichia kudriavzevii [4] it was 7.81 mg/L (≈ 15 µM); in the data set with Nakaseomyces glabratus [5], 125 mg/L (≈ 240 µM); with Trichosporon beigelii [6] it was 62.5 mg/L (≈ 120 µM); in the data set on Aspergillus fumigatus [7] it was 7.81 mg/L (≈ 15 µM). For the same molecule, the IC80 came out at 31.2 mg/L (≈ 60 µM) in the data set on Lichtheimia corymbifera [8]; 1.95 mg/L (≈ 3.74 µM) in data set [9]; 250 mg/L (≈ 480 µM) with Candida albicans [10]; 500 mg/L (≈ 960 µM) with Candida tropicalis [11]; 31.2 mg/L (≈ 60 µM) with Pichia kudriavzevii [12]; 250 mg/L (≈ 480 µM) in the data set on Nakaseomyces glabratus [13]. Also, the IC80 stood at 250 mg/L (≈ 480 µM) in the data set on Trichosporon beigelii [14], 15.6 mg/L (≈ 30 µM) with Aspergillus fumigatus [15], 62.5 mg/L (≈ 120 µM) in the data set with Lichtheimia corymbifera [16] and 1.95 mg/L (≈ 3.74 µM) in data set [17]. For the same molecule, 3.13 mg/L (≈ 6.01 µM) was the least that counted as inhibitory in data set [18] (MIC). The molecule also returned an inhibition at 6.25 µg/mL in [19] of 99%.

As to `CC(C)[C@H](NC(=O)OCc1ccccc1)C(=O)Oc1ccc(Cl)cc1C(=O)Nc1ccc(Cl)cc1`, the “log K” value in data set [1] was found to be 0.9421. Also, the IC80 in the data set with Candida albicans [2] is greater than 62.5 mg/L; with Candida tropicalis [3], greater than 62.5 mg/L; with Pichia kudriavzevii [4] it was 31.2 mg/L (≈ 60.6 µM); with Nakaseomyces glabratus [5], greater than 62.5 mg/L; in the data set with Trichosporon beigelii [6], greater than 62.5 mg/L; in the data set with Aspergillus fumigatus [7], greater than 62.5 mg/L. Further, the IC80 in the data set on Lichtheimia corymbifera [8] was greater than 62.5 mg/L; in data set [9], 15.6 mg/L (≈ 30.3 µM); with Candida albicans [10] it was greater than 62.5 mg/L; in the data set on Candida tropicalis [11], greater than 62.5 mg/L; in the data set with Pichia kudriavzevii [12], 15.6 mg/L (≈ 30.3 µM); in the data set with Nakaseomyces glabratus [13] it was greater than 62.5 mg/L. Further, the IC80 in the data set with Trichosporon beigelii [14] is 31.2 mg/L (≈ 60.6 µM); with Aspergillus fumigatus [15], greater than 62.5 mg/L; in the data set on Lichtheimia corymbifera [16], greater than 62.5 mg/L; in [17], 15.6 mg/L (≈ 30.3 µM). For the same molecule, the MIC in data set [18] was greater than 6.25 mg/L. This molecule also registered an inhibition at 6.25 µg/mL in [19] of 38%.

Take `O=C(CNC(=O)OCc1ccccc1)Oc1ccc(Cl)cc1C(=O)Nc1ccc(Cl)cc1`: the “log K” value in data set [1] is reported as 0.6367. The IC80 is 62.5 mg/L (≈ 132 µM) with Candida albicans [2]; 31.2 mg/L (≈ 66 µM) in the data set with Candida tropicalis [3]; 31.2 mg/L (≈ 66 µM) in the data set on Pichia kudriavzevii [4]; 62.5 mg/L (≈ 132 µM) in the data set on Nakaseomyces glabratus [5]; 62.5 mg/L (≈ 132 µM) in the data set on Trichosporon beigelii [6]; greater than 62.5 mg/L in the data set on Aspergillus fumigatus [7]. In addition, the IC80 is 31.2 mg/L (≈ 66 µM) in the data set on Lichtheimia corymbifera [8]; 15.6 mg/L (≈ 33 µM) in data set [9]; 62.5 mg/L (≈ 132 µM) with Candida albicans [10]; 31.2 mg/L (≈ 66 µM) in the data set on Candida tropicalis [11]; 31.2 mg/L (≈ 66 µM) in the data set with Pichia kudriavzevii [12]; 62.5 mg/L (≈ 132 µM) in the data set with Nakaseomyces glabratus [13]. In addition, the IC80 was greater than 62.5 mg/L in the data set on Trichosporon beigelii [14], greater than 62.5 mg/L in the data set on Aspergillus fumigatus [15], 62.5 mg/L (≈ 132 µM) with Lichtheimia corymbifera [16] and 15.6 mg/L (≈ 33 µM) in [17]. This molecule registered an MIC in data set [18] greater than 6.25 mg/L. In data set [19], this molecule showed an inhibition at 6.25 µg/mL of 16%.
